# Assay results published in ChEMBL document CHEMBL3526081 (Drug Metab Dispos, 2011).
# Legend:
# [1] = Drug metabolism in cynomolgus monkey liver microsomes assessed as 1alpha-hydroxylcinobufagin formation at 100 uM at 37 degC after 30 mins by UFLC-ESI-MS analysis; type: ADME, Macaca fascicularis; conditions: 0.5 h, read-out: Km(app)
# Procedure, shortened: (§1)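 Liver microsomes (0.3 mg protein/ml) incubated with 100 µM substrate at 37°C for 30 min, in 100 mM potassium phosphate pH 7.4 with NADPH-generating system (1 mM NADP+, 10 mM glucose 6-phosphate, 1 unit/ml G6PDH, 4 mM MgCl2). Acetonitrile ≤1% final. Stopped with ice-cold acetonitrile and centrifuged. Metabolites identified by UFLC-ESI-MS and quantified by UFLC-DAD at 294 nm against authentic standard curves.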
# Liver microsome [2] = experiment: Drug metabolism in human liver microsomes assessed as 5beta-hydroxylcinobufaginn formation at 100 uM […] by UFLC-ESI-MS analysis; type: ADME; conditions: 0.5 h, read-out: Km(app)
# Liver microsome [3] = experiment: Drug metabolism in beagle dog liver microsomes assessed as 5beta-hydroxylcinobufaginn formation per mg of protein at 100 uM at 37 degC after 30 mins by UFLC-ESI-MS analysis; type: ADME, Canis lupus familiaris; conditions: 0.5 h; procedure, shortened: as §1
# Liver microsome [4] = experiment: Drug metabolism in human liver microsomes assessed as 1alpha-hydroxylcinobufagin formation at 100 uM at 37 degC after 30 mins […] in presence of 2.5 uM 8-methoxypsoralen CYP2A6 inhibitor; type: ADME; conditions: 0.5 h
# [5] = Drug metabolism in cynomolgus monkey liver microsomes assessed as 1alpha-hydroxylcinobufagin formation per mg of protein at 100 uM at 37 degC after 30 mins by UFLC-ESI-MS analysis; type: ADME, Macaca fascicularis; conditions: 0.5 h; procedure, shortened: as §1
# [6] = Drug metabolism in cynomolgus monkey liver microsomes assessed as 1alpha-hydroxylcinobufagin formation at 100 uM at 37 degC after 30 mins by UFLC-ESI-MS analysis in presence of NADPH-generating system; type: ADME, Macaca fascicularis; conditions: 0.5 h; procedure, shortened: as §1
# [7] = Drug metabolism in Swiss-Hauschka (ICR) mouse liver microsomes assessed as 1alpha-hydroxylcinobufagin formation at 100 uM at 37 degC after 30 mins by UFLC-ESI-MS analysis in presence of 1 uM ketoconazole CYP3A4 inhibitor; type: ADME; conditions: 0.5 h
# Procedure, shortened: (§2)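 Chemical inhibition: selective P450 inhibitors (furafylline, sulfaphenazole, ketoconazole) added to liver microsome incubations in 100 mM potassium phosphate pH 7.4 with NADPH-generating system at 37°C. Hydroxylated metabolite formation quantified by UFLC at 294 nm against standards. Mean ± S.D. of three experiments in duplicate.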
# [8] = Ratio of Vmax/Km in Colony-bred Chinese Bama minipig liver microsomes assessed as 1alpha-hydroxylcinobufagin formation at 100 uM […] by UFLC-ESI-MS analysis; type: ADME, Sus scrofa; conditions: pig, 0.5 h
# Liver microsome [9] = experiment: Drug metabolism in human liver microsomes assessed as 1alpha-hydroxylcinobufagin formation at 100 uM at 37 degC after 30 mins by UFLC-ESI-MS analysis in presence of NADPH-generating system; type: ADME; conditions: 0.5 h
# Procedure, shortened: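 CB (100 µM; acetonitrile ≤1% final) was incubated with pooled HLM (0.3 mg/ml) plus NADPH-generating system (1 mM NADP+, 10 mM glucose 6-phosphate, 1 unit/ml G6PDH, 4 mM MgCl2) in pH 7.4 phosphate buffer at 37°C for 30 min. Products were identified by UFLC-ESI-MS and quantified by UFLC-DAD at 294 nm.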
# Liver microsome [10] = experiment: Drug metabolism in human liver microsomes assessed as 1alpha-hydroxylcinobufagin formation at 100 uM at 37 degC after 30 mins by UFLC-ESI-MS analysis in presence of 50 uM clomethiazole CYP2E1 inhibitor; type: ADME; conditions: 0.5 h
# Procedure, shortened: (§3)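 Pooled human liver microsomes (10 donors, both sexes) in 100 mM potassium phosphate pH 7.4 were incubated with CB and a selective P450 inhibitor. Reaction was started with NADPH-generating system after 3 min preincubation at 37°C and stopped with ice-cold acetonitrile. Hydroxylated products were quantified by UFLC-DAD at 294 nm; three experiments in duplicate.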
# Liver microsome [11] = experiment: Drug metabolism in human liver microsomes assessed as 5beta-hydroxylcinobufagin formation at 100 uM at 37 degC after 30 mins by UFLC-ESI-MS analysis in presence of 10 uM quinidine CYP2D6 inhibitor; type: ADME; conditions: 0.5 h; procedure, shortened: as §3
# [12] = Drug metabolism in Swiss-Hauschka (ICR) mouse liver microsomes assessed as 5beta-hydroxylcinobufaginn formation per mg of protein at 100 uM at 37 degC after 30 mins by UFLC-ESI-MS analysis; type: ADME; conditions: 0.5 h; procedure, shortened: as §1
# Liver microsome [13] = experiment: Drug metabolism in human liver microsomes assessed as 5beta-hydroxylcinobufagin formation at 100 uM at 37 degC after 30 mins by UFLC-ESI-MS analysis in presence of 10 uM furafylline CYP1A2 inhibitor; type: ADME; conditions: 0.5 h; procedure, shortened: as §3
# Liver microsome [14] = experiment: Ratio of Vmax/Km in beagle dog liver microsomes assessed as 5beta-hydroxylcinobufaginn formation at 100 uM […] by UFLC-ESI-MS analysis; type: ADME, Canis lupus familiaris; conditions: 0.5 h
# Liver microsome [15] = experiment: Drug metabolism in human liver microsomes assessed as 1alpha-hydroxylcinobufagin formation at 100 uM […] by UFLC-ESI-MS analysis; type: ADME; conditions: 0.5 h, read-out: Km(app)
# Liver microsome [16] = experiment: Drug metabolism in beagle dog liver microsomes assessed as 1alpha-hydroxylcinobufagin formation at 100 uM at 37 degC after 30 mins by UFLC-ESI-MS analysis in presence of 1 uM ketoconazole CYP3A4 inhibitor; type: ADME, Canis lupus familiaris; conditions: 0.5 h; procedure, shortened: as §2
# Liver microsome [17] = experiment: Drug metabolism in human liver microsomes assessed as 5beta-hydroxylcinobufagin formation at 100 uM at 37 degC after 30 mins […] in presence of 50 uM clomethiazole CYP2E1 inhibitor; type: ADME; conditions: 0.5 h
# [18] = Drug metabolism in Swiss-Hauschka (ICR) mouse liver microsomes assessed as 1alpha-hydroxylcinobufagin formation at 100 uM at 37 degC after 30 mins by UFLC-ESI-MS analysis in presence of 10 uM furafylline CYP1A2 inhibitor; type: ADME; conditions: 0.5 h; procedure, shortened: as §2
# Liver microsome [19] = experiment: Ratio of Vmax/Km in human liver microsomes assessed as 1alpha-hydroxylcinobufagin formation at 100 uM […] by UFLC-ESI-MS analysis; type: ADME; conditions: 0.5 h
# [20] = Drug metabolism in Swiss-Hauschka (ICR) mouse liver microsomes assessed as 1alpha-hydroxylcinobufagin formation at 100 uM at 37 degC after 30 mins by UFLC-ESI-MS analysis in presence of NADPH-generating system; type: ADME; conditions: 0.5 h; procedure, shortened: as §1
# [21] = Drug metabolism in Colony-bred Chinese Bama minipig liver microsomes assessed as 1alpha-hydroxylcinobufagin formation per mg of protein at 100 uM at 37 degC after 30 mins by UFLC-ESI-MS analysis; type: ADME, Sus scrofa; conditions: pig, 0.5 h; procedure, shortened: as §1
# [22] = Drug metabolism in cynomolgus monkey liver microsomes assessed as 1alpha-hydroxylcinobufagin formation at 100 uM at 37 degC after 30 mins by UFLC-ESI-MS analysis in presence of 10 uM sulfaphenazole CYP2C9 inhibitor; type: ADME, Macaca fascicularis; conditions: 0.5 h; procedure, shortened: as §2
# Liver microsome [23] = experiment: Drug metabolism in beagle dog liver microsomes assessed as 1alpha-hydroxylcinobufagin formation at 100 uM at 37 degC after 30 mins by UFLC-ESI-MS analysis in presence of NADPH-generating system; type: ADME, Canis lupus familiaris; conditions: 0.5 h; procedure, shortened: as §1
# [24] = Drug metabolism in cynomolgus monkey liver microsomes assessed as 5beta-hydroxylcinobufagin formation at 100 uM at 37 degC after 30 mins by UFLC-ESI-MS analysis in presence of NADPH-generating system; type: ADME, Macaca fascicularis; conditions: 0.5 h; procedure, shortened: as §1
# Liver microsome [25] = experiment: Drug metabolism in human liver microsomes assessed as 1alpha-hydroxylcinobufagin formation per mg of protein at 100 uM at 37 degC […] by UFLC-ESI-MS analysis; type: ADME; conditions: 0.5 h
smiles,measurement,setting,value
CC(=O)O[C@H]1[C@H]2O[C@]23[C@@H]2CC[C@@H]4C[C@@H](O)CC[C@]4(C)[C@H]2CC[C@]3(C)[C@H]1c1ccc(=O)oc1 [CINOBUFAGIN],Km,[1],34.2 µM
same,Km,Liver microsome [2],20.4 µM
same,Vmax,Liver microsome [3],0.44 nmol/min/mg
same,Drug metabolism,Liver microsome [4],metabolite_detected
same,Vmax,[5],2.12 nmol/min/mg
same,Drug metabolism,[6],metabolite_detected
same,Drug metabolism,[7],metabolite_not_detected
same,Vmax/Km,[8],14.5 µL/mg/min
same,Drug metabolism,Liver microsome [9],metabolite_detected
same,Drug metabolism,Liver microsome [10],metabolite_detected
same,Drug metabolism,Liver microsome [11],metabolite_detected
same,Vmax,[12],6.51 nmol/min/mg
same,Drug metabolism,Liver microsome [13],metabolite_detected
same,Vmax/Km,Liver microsome [14],129.4 µL/mg/min
same,Km,Liver microsome [15],12.5 µM
same,Drug metabolism,Liver microsome [16],metabolite_not_detected
same,Drug metabolism,Liver microsome [17],metabolite_detected
same,Drug metabolism,[18],metabolite_detected
same,Vmax/Km,Liver microsome [19],47.2 µL/mg/min
same,Drug metabolism,[20],metabolite_detected
same,Vmax,[21],0.25 nmol/min/mg
same,Drug metabolism,[22],metabolite_detected
same,Drug metabolism,Liver microsome [23],metabolite_detected
same,Drug metabolism,[24],metabolite_detected
same,Vmax,Liver microsome [25],0.59 nmol/min/mg
